Active and inactive are the calls of the source. The calls are words filed in the database; no cut-off is given here.
How the values were obtained:
[1] = test system: CD4+ve Th; assay: Cytotoxicity against human CD4+ve Th cells upto 100 uM incubated for 3 hrs by annexin/PI staining based flow cytometry; assay type: toxicity, cell-based
Method in brief: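 Memory CD4+ T cells from healthy-donor PBMC (Ficoll, magnetic isolation, >95% purity), 20×10^4 cells exposed to compound at 5–500 μM for 3 h at 37 °C, 5% CO2; viability by annexin/propidium iodide flow cytometry.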

[2] = test system: CD4+ve Th; assay: Inhibition of cell migration of CCL20-induced human CD4+ve Th cells expressing CCR6 at 50 uM incubated for 3 hrs by FACS analysis; assay type: functional, cell-based
Method in brief: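 Memory CD4+ T cells (20×10^4) in upper chamber of 5.0 μm transwell in IMDM with 0.5% BSA, preincubated with compound (0.5–50 μM) 15 min at 4 °C; 500 ng/ml CCL20 in lower chamber. After 3 h at 37 °C, migrated cells counted with counting beads by flow cytometry; migration index = CCL20-driven / medium-only migration; duplicate or triplicate.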

[3] = molecular target: T1, C-C chemokine receptor type 6 (Homo sapiens) (UniProt P51684); assay: Agonist activity at CCR6 (unknown origin) transfected in HEK293T cells assessed as beta-arrestin-1 recruitment at 0.030 to 300 uM measured for 20 mins by NanoBiT assay; assay type: functional, cell-based; settings: dose 0.03-300 µM
T1 sequence (whole entry): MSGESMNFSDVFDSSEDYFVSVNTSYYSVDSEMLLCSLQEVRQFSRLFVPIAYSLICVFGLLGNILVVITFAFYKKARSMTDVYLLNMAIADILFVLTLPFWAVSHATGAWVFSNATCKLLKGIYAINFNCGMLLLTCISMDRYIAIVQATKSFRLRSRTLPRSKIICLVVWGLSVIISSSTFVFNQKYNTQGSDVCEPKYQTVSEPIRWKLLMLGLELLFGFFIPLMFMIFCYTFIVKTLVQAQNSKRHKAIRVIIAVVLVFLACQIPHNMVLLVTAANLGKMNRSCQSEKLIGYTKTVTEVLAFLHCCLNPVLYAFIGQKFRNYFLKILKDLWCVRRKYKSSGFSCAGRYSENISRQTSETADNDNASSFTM
Method in brief: (§1)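 HEK293T cells (DMEM, 10% FBS) co-transfected with SmBiT C-tagged CCR6 or CCR5 and LgBiT N-tagged human β-arrestin-1 or miniGi; harvested 24 h later, loaded with coelenterazine h 15 min at 37 °C, 10^5 cells/well. Luminescence from recruitment induced by compound (30 nM–300 μM) read for 20 min; CCL20 (30 pM–300 nM) positive control.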

[4] = molecular target: T1, C-C chemokine receptor type 6 (Homo sapiens); assay: Agonist activity at CCR6 (unknown origin) transfected in HEK293T cells assessed as mini-Gi recruitment at 0.030 to 300 uM measured for 20 mins by NanoBiT assay; assay type: functional, cell-based; settings: dose 0.03-300 µM; method in brief: as §1
[5] = molecular target: T1, C-C chemokine receptor type 6 (Homo sapiens); assay: Antagonist activity at CCR6 (unknown origin) transfected in HEK293T cells assessed as CCL20-induced beta-arrestin-1 recruitment at 0.030 to 300 uM measured for 20 mins by NanoBiT assay; assay type: functional, cell-based; settings: filed as antagonist, dose 0.03-300 µM
Method in brief: (§2)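 NanoBiT complementation in co-transfected HEK293T cells (SmBiT-tagged CCR6 or CCR5, LgBiT-tagged β-arrestin-1 or miniGi), coelenterazine h 15 min at 37 °C. After compound exposure (30 nM–300 μM), cells were stimulated with CCL20 10 nM (CCR6) or CCL5 5 nM (CCR5) and inhibition of chemokine-induced recruitment was monitored by luminescence.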

[6] = molecular target: T1, C-C chemokine receptor type 6 (Homo sapiens); assay: Antagonist activity at CCR6 (unknown origin) transfected in HEK293T cells assessed as CCL20-induced mini-Gi recruitment at 0.030 to 300 uM measured for 20 mins by NanoBiT assay; assay type: functional, cell-based; settings: filed as antagonist, dose 0.03-300 µM; method in brief: as §2
[7] = molecular target: C-C chemokine receptor type 5 (Homo sapiens) (UniProt P51681); assay: Agonist activity at CCR5 (unknown origin) transfected in HEK293T cells assessed as beta-arrestin-1 recruitment at 0.030 to 300 uM measured for 20 mins by NanoBiT assay; assay type: functional, cell-based; settings: dose 0.03-300 µM; method in brief: as §1
Sequence of C-C chemokine receptor type 5 (Homo sapiens) (P51681 whole entry, looked up): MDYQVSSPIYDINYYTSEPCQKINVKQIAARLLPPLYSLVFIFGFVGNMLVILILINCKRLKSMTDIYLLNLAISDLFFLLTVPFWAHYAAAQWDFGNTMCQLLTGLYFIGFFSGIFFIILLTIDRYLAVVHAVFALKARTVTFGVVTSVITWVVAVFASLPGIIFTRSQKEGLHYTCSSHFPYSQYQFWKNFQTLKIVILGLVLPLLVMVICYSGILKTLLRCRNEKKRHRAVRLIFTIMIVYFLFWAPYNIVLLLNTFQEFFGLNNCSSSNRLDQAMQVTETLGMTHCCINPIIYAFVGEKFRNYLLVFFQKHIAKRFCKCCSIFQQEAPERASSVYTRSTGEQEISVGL

[8] = molecular target: C-C chemokine receptor type 5 (Homo sapiens) (UniProt P51681); assay: Antagonist activity at CCR5 (unknown origin) transfected in HEK293T cells assessed as CCL5-induced beta-arrestin-1 recruitment at 0.030 to 300 uM measured for 20 mins by NanoBiT assay; assay type: functional, cell-based; settings: filed as antagonist, dose 0.03-300 µM; method in brief: as §2
[9] = test system: Mus musculus; assay: Anti-colitis activity against TNBS-induced colitis Swiss mouse model assessed as decrease in disease activity index at 1 mg/kg, sc bid for 3 days; assay type: functional, organism-based; settings: time 3.0 day
Method in brief: (§3)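 Female CD1 Swiss mice (7–12 weeks) skin-sensitized, then after 20 h fast given 5 mg TNBS in 50% ethanol intrarectally 6 days later. Compound 1 mg/kg or vehicle (1% DMSO in saline, 10 mL/kg) s.c. twice daily, 8 h apart, days 1–4; euthanized day 4. DAI from daily weight, stool, bleeding by blinded observers; macroscopic score; colon/lung MPO.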

[10] = test system: Mus musculus; assay: Anti-colitis activity against TNBS-induced colitis Swiss mouse model assessed as decrease in macroscopic injury at 1 mg/kg, sc bid for 3 days; assay type: functional, organism-based; settings: time 3.0 day; method in brief: as §3
[11] = test system: Mus musculus; assay: Anti-colitis activity against TNBS-induced colitis Swiss mouse model assessed as decrease in neutrophil infiltration by measuring MPO activity in colon at 1 mg/kg, sc bid for 3 days by absorbance based assay; assay type: functional, organism-based; settings: time 3.0 day; method in brief: as §3
[12] = test system: Mus musculus; assay: Anti-inflammatory activity against zymosan-induced peritonitis mouse model assessed as decrease in neutrophil recruitment in peritoneal lavage at 1 mg/kg, sc administrated 1 hr prior to zymosan administration and measured after 4 hrs by PI staining based flow cytometry; assay type: functional, organism-based; settings: time 5.0 hrs
Method in brief: (§4)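 Mice fasted 2 h, then zymosan A 5 mg/mL in PBS (0.2 mL) i.p. Compound 1 mg/kg s.c. (vehicle 1% DMSO in saline, 10 mL/kg) 1 h before zymosan, or also 2 h after. Lavage at 4 h with 3 mL PBS, EDTA, heparin; centrifuged; supernatant protein by BCA (mg/mL); pellet MPO (mU/mL) or flow cytometry.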

[13] = test system: Mus musculus; assay: Anti-inflammatory activity against zymosan-induced peritonitis mouse model assessed as decrease in MPO activity in peritoneal lavage at 1 mg/kg, sc administrated 1 hr prior to zymosan administration and measured after 4 hrs by absorbance based assay; assay type: functional, organism-based; settings: time 5.0 hrs; method in brief: as §4
[14] = test system: Mus musculus; assay: Anti-inflammatory activity against zymosan-induced peritonitis mouse model assessed as decrease in total proteins in peritoneal lavage at 1 mg/kg, sc administrated 1 hr prior to zymosan administration and measured after 4 hrs by BCA assay; assay type: functional, organism-based; settings: time 5.0 hrs; method in brief: as §4
[15] = test system: Mus musculus; assay: Anti-inflammatory activity against zymosan-induced peritonitis mouse model assessed as decrease in total proteins in peritoneal lavage at 1 mg/kg, sc administrated 1 hr before and 2 hrs after zymosan administration and measured after 2 hrs by BCA assay; assay type: functional, organism-based; settings: time 5.0 hrs; method in brief: as §4
[16] = test system: Mus musculus; assay: Anti-inflammatory activity against zymosan-induced peritonitis mouse model assessed as decrease in MPO activity in peritoneal lavage at 1 mg/kg, sc administrated 1 hr before and 2 hrs after zymosan administration and measured after 2 hrs by absorbance based assay; assay type: functional, organism-based; settings: time 5.0 hrs; method in brief: as §4
[17] = test system: Mus musculus; assay: Anti-colitis activity against TNBS-induced colitis Swiss mouse model assessed as decrease in neutrophil infiltration by measuring MPO activity in lung at 1 mg/kg, sc bid for 3 days by absorbance based assay; assay type: functional, organism-based; settings: time 3.0 day; method in brief: as §3

SMILES	Activity [1]	inhibition [2]	Activity [3]	Activity [4]	Activity [5]	Activity [6]	Activity [7]	Activity [8]	Activity [9]	Activity [10]	Activity [11]	Activity [12]	Activity [13]	Activity [14]	Activity [15]	Activity [16]	Activity [17]
C/C(=N\Nc1ccc2ccccc2n1)c1cccc(C(F)(F)F)c1	Non-Toxic	–	–	–	–	–	–	–	–	–	–	–	–	–	–	–	–
Cc1c(C(=O)Nc2cccc(F)c2)oc2ccccc12	Non-Toxic	–	–	–	–	–	–	–	–	–	–	–	–	–	–	–	–
Cc1c(C(=O)Nc2ccc(C(F)(F)F)cc2)oc2ccccc12	Non-Toxic	Active	inactive	inactive	Active	Active	inactive	Active	Active	Active	Active	inactive	inactive	inactive	Active	Active	Active

Reference: ChEMBL document CHEMBL5352413, “Discovery of small-molecules targeting the CCL20/CCR6 axis as first-in-class inhibitors for inflammatory bowel diseases” (Eur J Med Chem, 2022)
